Experiment [1] is described as follows: inhibitors of TNFa-induced NFkB p65 translocation, primary screen, imaging, HUVEC, MLSMR starter and 10KST1 sets (AID 438;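 active means inhibition above 20% together with a positive visual image hit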;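 further: compound added about 3h40 before a 20 min TNFalpha stimulation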;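 on inhibition: signal is the nuclear over cytoplasmic p65 intensity ratio per well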). Conditions: HUVEC TNFa-induced p65 nuclear translocation; cell count: measured here: nuclei count (cytotoxicity indicator), at 2.08 µM; inhibition: at 2 µM, stronger effect = higher value, 0% TNFa-plus-vehicle, 100% no-TNFa wells.
A short description of experiment [2]: inhibitors of mutant huntingtin aggregation, primary screen, imaging, exon1htt(103Q)mCFP cells, high-content imaging (AID 483;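 active means visual image review flags a hit and inhibition of aggregation exceeds 20%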;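 further: compound exposure lasted 3 days before fixation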;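 on nuclei count: percent of the per-plate median nuclei count of sample wells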). Conditions: exon1htt(103Q)mCFP cell line, aggregate imaging, at 2 µM; inhibition of aggregation: stronger effect = higher value; nuclei count: measured here: cell count, toxicity.
A short description of experiment [3]: inhibitors of E-selectin induction by TNFa, primary screen, imaging, HUVEC, immunofluorescence, MLSMR starter and 10KST1 sets (AID 487;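 active means visually confirmed hit in the image check and inhibition above 20%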;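 on inhibition: signal is fraction of cell area covered by stained E-selectin grains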;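 on nuclei count: 100% = median nuclei count of all wells on the same plate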). Conditions: HUVEC TNFalpha-induced E-selectin immunofluorescence imaging, at 2 µM; inhibition: stronger effect = higher value; nuclei count: measured here: cell number, toxicity.
The target of experiment [4] is Voltage-gated potassium channel subunit beta-2 (Rattus norvegicus) (UniProt P62483). Kind of experiment: KvBeta enzyme negative modulators, primary screen, biochemical, NADPH fluorescence (AID 622;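 active means fluorescence slope higher than the sample average by over 3 SD, cut at about -0.22 in these data, passing the limit was not always enough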;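 further: slope of raw intensity against log time taken from 70 to 1610 s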). Conditions: recombinant KvBeta, 4-cyanobenzaldehyde reduction, at 10 µM, stronger effect = higher value.
Experiment [5] shares this target. Kind of experiment: KvBeta positive modulators, primary screen, biochemical, NADPH fluorescence (AID 623;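 active means NADPH fluorescence slope more negative than the mean of all samples by about 3 SD, 99.7% confidence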;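 further: fluorescence intensity change per second fitted from 20 to 320 s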). Conditions: Recombinant KvBeta, NADPH fluorescence decrease slope, 10 min; at 10 µM; stronger effect = lower value.
Experiment [6] deals with Muscarinic acetylcholine receptor M4 (Homo sapiens) (UniProt P08173). Nature of the experiment: compounds altering M4/GIRK thallium flux, either direction, primary screen, M4 allosteric agonist project, cell-based, HEK293 M4/GIRK, BTC-AM (AID 625;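 active means fluorescence slope after compound addition differing from the mean of all tested samples at 99.7% confidence, mostly higher but some lower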;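 further: thallium influx through GIRK channels coupled to M4 in HEK293 cells with BTC-AM dye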). Conditions: at 10 µM, actives lie on both sides. Summed up: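 Assay system: HEK293 cells with M4 receptor and GIRK channels / Controls: carbachol and DMSO controls / Schedule: 1 h dye loading, 2 min kinetic read / Technique: kinetic fluorescence with BTC-AM dye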

Experiment [7] in a line: inhibitors of Sendai virus-induced IRF3 signaling, primary screen, TLR/RLR signaling modifier project, cell-based, Sendai virus stimulus, luciferase, 10K MLSCN set (AID 602276;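 active means inhibition at or above 50% at 10 µM; inactive means inhibition below 50%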;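 further: firefly luciferase from ISG56 promoter only with Renilla not read in this screen; 0% = Sendai virus plus DMSO and 100% = medium plus DMSO without virus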). Conditions: HEK293 RL24 IRF3 luciferase reporter, at 10 µM, stronger effect = higher value. Background: Reporter assays use an easily measured gene product as a stand-in for the process of interest.
The nature of experiment [8]: inhibitors of poly I:C-induced TLR3 signaling, primary screen, cell-based, poly I:C stimulus, luciferase, 10K MLSCN set (AID 602277). Conditions: HEK293-TLR3 RL24 IRF3 luciferase reporter, at 10 µM, stronger effect = higher value.

The results in this text go back to PubChem BioAssay.

Activity calls are given as the source filed them.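 How the source made its calls, unless noted: active means inhibition of the reporter signal at or above 50%; inactive means inhibition below 50%.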

Chain of Voltage-gated potassium channel subunit beta-2 (Rattus norvegicus) (P62483 whole entry, looked up): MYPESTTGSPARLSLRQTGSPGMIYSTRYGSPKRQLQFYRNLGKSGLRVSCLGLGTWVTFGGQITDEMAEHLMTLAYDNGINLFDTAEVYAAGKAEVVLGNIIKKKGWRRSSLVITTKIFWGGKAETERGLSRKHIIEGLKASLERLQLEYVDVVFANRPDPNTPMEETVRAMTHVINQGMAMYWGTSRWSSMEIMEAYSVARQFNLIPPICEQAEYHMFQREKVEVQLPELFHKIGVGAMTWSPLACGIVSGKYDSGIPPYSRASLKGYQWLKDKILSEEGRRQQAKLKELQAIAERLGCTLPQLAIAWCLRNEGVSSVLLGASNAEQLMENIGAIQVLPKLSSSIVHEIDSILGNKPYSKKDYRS
Chain of Muscarinic acetylcholine receptor M4 (Homo sapiens) (P08173 whole entry, looked up): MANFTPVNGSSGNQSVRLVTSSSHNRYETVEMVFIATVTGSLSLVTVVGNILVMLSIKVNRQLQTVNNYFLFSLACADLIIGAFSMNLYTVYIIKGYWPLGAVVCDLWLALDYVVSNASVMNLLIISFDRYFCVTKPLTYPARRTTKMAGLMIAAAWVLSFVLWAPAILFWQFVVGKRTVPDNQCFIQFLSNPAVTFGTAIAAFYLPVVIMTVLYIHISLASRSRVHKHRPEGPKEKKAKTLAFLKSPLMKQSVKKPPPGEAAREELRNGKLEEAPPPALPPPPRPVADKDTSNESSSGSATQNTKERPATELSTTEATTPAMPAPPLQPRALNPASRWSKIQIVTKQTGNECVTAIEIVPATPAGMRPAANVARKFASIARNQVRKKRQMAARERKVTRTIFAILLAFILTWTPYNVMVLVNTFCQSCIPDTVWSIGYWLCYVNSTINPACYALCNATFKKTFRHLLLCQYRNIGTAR

With `CCOC(=O)c1c(NC(=O)Cn2c(C)nc3ccccc32)sc2c1CCC2`, the cell count in experiment [1] is 459. For the same compound, the inhibition (usually the relative decrease from the control value, in per cent) is -6.2% (inactive) in experiment [1], -75.4% (inactive) in experiment [3], 17.3% (inactive) in experiment [7] and 24% (inactive) in experiment [8]. Besides, in experiment [2], the inhibition of aggregation is 15.3% (inactive). The nuclei count in experiment [2] amounted to 102%; in experiment [3], 112%. The fluorescence slope was -0.552 (inactive) in experiment [4] and 0.00437 (inactive) in experiment [6]. The NADPH fluorescence slope in experiment [5] is -2.4e-05 (inactive).
For `COc1cccc(-n2c(C)nc3c(cnn3-c3ccc(C)cc3)c2=O)c1`, the cell count in experiment [1] came to 684. In addition, the inhibition is -5% (inactive) in experiment [1], -67.2% (inactive) in experiment [3], -34.8% (inactive) in experiment [7] and -67.9% (inactive) in experiment [8]. The inhibition of aggregation in experiment [2] is 2.3% (inactive). Also, the results for the nuclei count in experiment [2] and in experiment [3] were 111% and 118%, respectively. The fluorescence slope in experiment [4] was -0.577 (inactive); in experiment [6], 0.00597 (inactive). Also, in experiment [5], the NADPH fluorescence slope is 2.9e-06 (inactive).
Regarding `COCCOc1nc2ccccc2nc1C`, in experiment [1], the cell count amounted to 351. The inhibition in experiment [1] is 5.2% (inactive); in experiment [3], -5.9% (inactive); in experiment [7], 16.4% (inactive); in experiment [8], 2.62% (inactive). Also, the inhibition of aggregation in experiment [2] is 8.5% (inactive). Moreover, the nuclei count in experiment [2] amounted to 87.8%; in experiment [3], 104%. The values for the fluorescence slope in experiment [4] and in experiment [6] were -0.615 (inactive) and 0.00668 (inactive), respectively. In addition, the NADPH fluorescence slope in experiment [5] is -2.4e-05 (inactive).
Turning to `CC(C)CCNC(=O)NC(=O)CSc1nnc(-c2ccccc2F)n1N`, in experiment [1], the cell count stood at 572. Besides, the inhibition in experiment [1] is 0.4% (inactive); in experiment [3] it was -223% (inactive); in experiment [7], -9.04% (inactive); in experiment [8], -3.83% (inactive). Also, in experiment [2], the inhibition of aggregation was -5.6% (inactive). The nuclei count in experiment [2] was 104%; in experiment [3] it was 178%. For the same compound, the fluorescence slope was -0.517 (inactive) in experiment [4] and 0.00509 (inactive) in experiment [6]. Further, the NADPH fluorescence slope in experiment [5] was 9.8e-05 (inactive).
With `CCOc1ccc(CN2CCN(c3cc(C)nc4c5c(C)cc(C)nc5nn34)CC2)cc1`, the cell count in experiment [1] came out at 361. The inhibition in experiment [1] is -7.1% (inactive); in experiment [3], 1.9% (inactive); in experiment [7], 11.7% (inactive); in experiment [8], 22.8% (inactive). Besides, the inhibition of aggregation in experiment [2] is 5% (inactive). Besides, the nuclei count in experiment [2] stood at 108%; in experiment [3], 114%. Also, the fluorescence slope is -0.385 (inactive) in experiment [4] and 0.00419 (inactive) in experiment [6]. For the same compound, in experiment [5], the NADPH fluorescence slope was 1.9e-05 (inactive).
As for `CC1CCN(C(=O)Cn2c(=O)oc3ccccc32)CC1`, the cell count in experiment [1] turned out to be 322. Moreover, the inhibition in experiment [1] was -0.6% (inactive); in experiment [3] it was -222% (inactive); in experiment [7], -14.5% (inactive); in experiment [8] it was -12.5% (inactive). Besides, the inhibition of aggregation in experiment [2] was 15.4% (inactive). Moreover, the nuclei count in experiment [2] stood at 100%; in experiment [3], 104%. Further, the fluorescence slope is -0.57 (inactive) in experiment [4] and 0.00554 (inactive) in experiment [6]. Also, the NADPH fluorescence slope in experiment [5] is 4.8e-06 (inactive).
For the compound `COc1cccc(-n2nnc3c(=O)n(Cc4cccc(F)c4)cnc32)c1`, in experiment [1], the cell count worked out at 421. In addition, the inhibition was -1.7% (inactive) in experiment [1], -3.7% (inactive) in experiment [3], -8.19% (inactive) in experiment [7] and -14% (inactive) in experiment [8]. For the same compound, the inhibition of aggregation in experiment [2] is -11.5% (inactive). Moreover, the nuclei count in experiment [2] turned out to be 127%; in experiment [3], 117%. In addition, the fluorescence slope is -0.304 (inactive) in experiment [4] and 0.00737 (inactive) in experiment [6]. In addition, the NADPH fluorescence slope in experiment [5] was -7e-06 (inactive).
Take `CC(C)(C)OC(=O)N1CCOCCOCCN(C(=O)OC(C)(C)C)CCOCCOCC1`: the cell count in experiment [1] amounted to 395. Moreover, the inhibition is 0.8% (inactive) in experiment [1], -90.1% (inactive) in experiment [3], 4.46% (inactive) in experiment [7] and 6.47% (inactive) in experiment [8]. The inhibition of aggregation in experiment [2] is 2.5% (inactive). Moreover, the values for the nuclei count in experiment [2] and in experiment [3] were 92.3% and 119%, respectively. Besides, the values for the fluorescence slope in experiment [4] and in experiment [6] were -0.579 (inactive) and 0.00267 (inactive), respectively. The NADPH fluorescence slope in experiment [5] is -6.4e-05 (inactive).
As for `O=C(Cc1c(O)c2ccccc2[nH]c1=O)NCc1ccc(F)cc1`, the cell count in experiment [1] was 251. Moreover, the inhibition in experiment [1] is 4.3% (inactive); in experiment [3], -25.6% (inactive); in experiment [7] it was 20.7% (inactive); in experiment [8], 24.8% (inactive). Besides, in experiment [2], the inhibition of aggregation was 18.1% (inactive). The nuclei count in experiment [2] was determined as 61.3%; in experiment [3] it was 115%. For the same compound, the results for the fluorescence slope in experiment [4] and in experiment [6] were -0.544 (inactive) and 0.00681 (inactive), respectively. Besides, the NADPH fluorescence slope in experiment [5] was -2e-05 (inactive).
`O=C1CN=C(Nc2cccc(C(F)(F)F)c2)N1C1CCCC1`: the cell count in experiment [1] is 421. In addition, the inhibition in experiment [1] was 4.8% (inactive); in experiment [3] it was -375% (inactive); in experiment [7] it was -11.3% (inactive); in experiment [8], -11.6% (inactive). Further, the inhibition of aggregation in experiment [2] was -11% (inactive). The nuclei count was 107% in experiment [2] and 149% in experiment [3]. The fluorescence slope in experiment [4] was -0.436 (inactive); in experiment [6] it was 0.00643 (inactive). Further, the NADPH fluorescence slope in experiment [5] is -0.000109 (inactive).
With `CCC(C)NC(=O)C1(C)CCC(=O)N1Cc1ccccc1OC` (centres undefined), the cell count in experiment [1] was 406. In addition, the inhibition is -14.1% (inactive) in experiment [1], -15.7% (inactive) in experiment [3], 12.9% (inactive) in experiment [7] and 22.5% (inactive) in experiment [8]. In experiment [2], the inhibition of aggregation was -3.9% (inactive). For the same compound, the figures for the nuclei count in experiment [2] and in experiment [3] were 105% and 93.9%, respectively. The fluorescence slope was -0.512 (inactive) in experiment [4] and 0.00751 (inactive) in experiment [6]. The NADPH fluorescence slope in experiment [5] was 0.000141 (inactive).
With `COC(=O)c1cc(Br)c(=O)n(CCC2=CCCCC2)c1`, the cell count in experiment [1] is 559. Moreover, the inhibition in experiment [1] is 0% (inactive); in experiment [3], 6.3% (inactive); in experiment [7], -1.92% (inactive); in experiment [8], 9.19% (inactive). For the same compound, the inhibition of aggregation in experiment [2] is -16.7% (inactive). Besides, the nuclei count in experiment [2] turned out to be 110%; in experiment [3] it was 122%. Also, the figures for the fluorescence slope in experiment [4] and in experiment [6] were -0.497 (inactive) and 0.00488 (inactive), respectively. Moreover, the NADPH fluorescence slope in experiment [5] is 9.3e-05 (inactive).
As to `CCN1CCN(Cc2c(C)[nH]c3ccc(OC)cc3c2=O)CC1`, the cell count in experiment [1] stood at 405. Also, the inhibition in experiment [1] is 18.7% (inactive); in experiment [3], -241% (inactive); in experiment [7] it was 19.5% (inactive); in experiment [8], 26.6% (inactive). For the same compound, the inhibition of aggregation in experiment [2] is -19.4% (inactive). Also, the values for the nuclei count in experiment [2] and in experiment [3] were 99.3% and 113%, respectively. The fluorescence slope in experiment [4] was -0.57 (inactive); in experiment [6], 0.00708 (inactive). Besides, the NADPH fluorescence slope in experiment [5] was -9e-05 (inactive).
For `CS(=O)(=O)N1CCc2cc(C(=O)N3CCCCC3)ccc21`, in experiment [1], the cell count was 493. For the same compound, the inhibition in experiment [1] is 6.1% (inactive); in experiment [3] it was -8.3% (inactive); in experiment [7], 17.7% (inactive); in experiment [8] it was 18.6% (inactive). The inhibition of aggregation in experiment [2] is 0.6% (inactive). Also, the results for the nuclei count in experiment [2] and in experiment [3] were 100% and 83.3%, respectively. For the same compound, the fluorescence slope in experiment [4] is -0.494 (inactive); in experiment [6], 0.00629 (inactive). Moreover, the NADPH fluorescence slope in experiment [5] is 5.6e-05 (inactive).
